Measurements reported in ChEMBL document CHEMBL1133101, “7-Methyl-6,7,8,9,14,15-hexahydro-5H-benz[d]indolo[2,3-g]azecine: a new heterocyclic system and a new lead compound for dopamine receptor antagonists” (J Med Chem, 2000).

Key:
[1] = target: T1, Adenosine receptor A1 (Homo sapiens) (UniProt P30542); experiment: Percent decrease in adenosine-A1-receptor binding using CPDPX; parameters: scale not given: the % may be the effect or the level left
T1 sequence (whole entry): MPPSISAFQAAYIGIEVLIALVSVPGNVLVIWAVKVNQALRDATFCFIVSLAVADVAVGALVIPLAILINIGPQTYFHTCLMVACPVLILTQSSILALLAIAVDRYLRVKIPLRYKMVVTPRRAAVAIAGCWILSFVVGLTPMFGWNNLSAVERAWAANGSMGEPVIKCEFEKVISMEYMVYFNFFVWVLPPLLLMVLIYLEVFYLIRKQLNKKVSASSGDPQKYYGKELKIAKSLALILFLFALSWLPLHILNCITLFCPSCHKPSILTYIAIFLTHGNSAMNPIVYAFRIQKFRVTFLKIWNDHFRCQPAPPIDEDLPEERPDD
Method in brief: (§1)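 Preliminary screen of receptors isolated from rat or pig tissues, run with minor changes to standard procedures. Each compound was tested at a single fixed concentration for each receptor. The read-out was the percent decrease in binding of the named radioligand.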

[2] = target: D(2) dopamine receptor (Rattus norvegicus) (UniProt P61169); experiment: Percent decrease in Dopamine receptor D2 binding using spiperone; parameters: scale not given: the % may be the effect or the level left; method in brief: as §1
Chain of D(2) dopamine receptor (Rattus norvegicus) (P61169 whole entry): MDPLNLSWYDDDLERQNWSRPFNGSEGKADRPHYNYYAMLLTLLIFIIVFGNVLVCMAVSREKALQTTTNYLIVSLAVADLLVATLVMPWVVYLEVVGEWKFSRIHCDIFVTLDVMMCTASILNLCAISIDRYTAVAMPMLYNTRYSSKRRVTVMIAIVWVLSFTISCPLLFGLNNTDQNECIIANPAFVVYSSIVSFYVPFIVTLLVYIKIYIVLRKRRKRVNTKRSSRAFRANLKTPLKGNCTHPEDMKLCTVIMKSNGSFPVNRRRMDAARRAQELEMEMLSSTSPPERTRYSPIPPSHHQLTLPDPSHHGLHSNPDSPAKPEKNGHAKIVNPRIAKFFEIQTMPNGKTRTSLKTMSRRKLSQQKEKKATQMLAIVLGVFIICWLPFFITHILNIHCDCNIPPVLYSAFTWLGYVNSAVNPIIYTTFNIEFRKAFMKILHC

[3] = Percent decrease of Endothelin receptor binding using [125I]sarafotoxin; parameters: concentration or dose not given beside the values
[4] = target: Sulfonylurea receptors; K-ATP channels (Homo sapiens) (UniProt Q14654+O60706+Q09428+Q15842); experiment: Percent inhibition of glibenclamide binding to K+ channel; assay type: protein-complex assay; parameters: concentration or dose not given beside the values; method in brief: as §1
Chain of Sulfonylurea receptors; K-ATP channels (Homo sapiens) (O60706 whole entry, looked up): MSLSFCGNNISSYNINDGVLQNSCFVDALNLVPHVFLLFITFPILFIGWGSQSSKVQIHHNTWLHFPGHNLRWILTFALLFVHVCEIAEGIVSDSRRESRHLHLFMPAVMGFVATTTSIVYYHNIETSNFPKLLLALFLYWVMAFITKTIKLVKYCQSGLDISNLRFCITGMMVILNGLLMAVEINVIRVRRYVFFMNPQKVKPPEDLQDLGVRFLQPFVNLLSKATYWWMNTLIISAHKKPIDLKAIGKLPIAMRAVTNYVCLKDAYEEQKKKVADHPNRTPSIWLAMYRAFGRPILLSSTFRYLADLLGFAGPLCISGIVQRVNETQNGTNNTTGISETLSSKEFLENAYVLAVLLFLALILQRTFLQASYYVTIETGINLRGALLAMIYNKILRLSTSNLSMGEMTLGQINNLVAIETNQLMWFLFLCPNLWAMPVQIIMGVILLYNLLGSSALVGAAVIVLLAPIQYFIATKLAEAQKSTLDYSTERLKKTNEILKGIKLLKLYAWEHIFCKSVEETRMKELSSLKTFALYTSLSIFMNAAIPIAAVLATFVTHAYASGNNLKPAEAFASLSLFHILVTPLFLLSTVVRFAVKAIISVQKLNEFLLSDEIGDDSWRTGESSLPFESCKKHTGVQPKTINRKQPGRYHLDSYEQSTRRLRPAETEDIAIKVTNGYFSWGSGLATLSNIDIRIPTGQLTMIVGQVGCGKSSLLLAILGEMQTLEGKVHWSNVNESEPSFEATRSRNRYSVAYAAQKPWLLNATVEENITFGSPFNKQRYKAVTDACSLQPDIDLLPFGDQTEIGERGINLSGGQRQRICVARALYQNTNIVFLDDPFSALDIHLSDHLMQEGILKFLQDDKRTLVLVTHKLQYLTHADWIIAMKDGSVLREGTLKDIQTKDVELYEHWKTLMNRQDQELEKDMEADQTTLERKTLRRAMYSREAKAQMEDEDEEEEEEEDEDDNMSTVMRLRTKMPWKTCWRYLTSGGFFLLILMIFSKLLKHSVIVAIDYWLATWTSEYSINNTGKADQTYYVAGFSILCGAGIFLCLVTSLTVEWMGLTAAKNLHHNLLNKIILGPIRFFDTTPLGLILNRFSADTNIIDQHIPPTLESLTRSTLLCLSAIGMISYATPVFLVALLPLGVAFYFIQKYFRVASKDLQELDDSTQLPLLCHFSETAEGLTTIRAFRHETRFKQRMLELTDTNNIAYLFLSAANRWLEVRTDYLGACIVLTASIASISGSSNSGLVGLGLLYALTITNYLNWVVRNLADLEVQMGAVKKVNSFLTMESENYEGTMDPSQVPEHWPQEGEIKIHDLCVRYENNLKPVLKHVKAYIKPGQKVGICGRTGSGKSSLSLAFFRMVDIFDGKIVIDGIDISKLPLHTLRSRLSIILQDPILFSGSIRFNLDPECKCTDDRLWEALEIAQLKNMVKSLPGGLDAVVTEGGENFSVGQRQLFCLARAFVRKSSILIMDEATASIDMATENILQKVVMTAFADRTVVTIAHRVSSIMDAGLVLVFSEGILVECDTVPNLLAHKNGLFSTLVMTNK
Chain of Sulfonylurea receptors; K-ATP channels (Homo sapiens) (Q09428 whole entry, looked up): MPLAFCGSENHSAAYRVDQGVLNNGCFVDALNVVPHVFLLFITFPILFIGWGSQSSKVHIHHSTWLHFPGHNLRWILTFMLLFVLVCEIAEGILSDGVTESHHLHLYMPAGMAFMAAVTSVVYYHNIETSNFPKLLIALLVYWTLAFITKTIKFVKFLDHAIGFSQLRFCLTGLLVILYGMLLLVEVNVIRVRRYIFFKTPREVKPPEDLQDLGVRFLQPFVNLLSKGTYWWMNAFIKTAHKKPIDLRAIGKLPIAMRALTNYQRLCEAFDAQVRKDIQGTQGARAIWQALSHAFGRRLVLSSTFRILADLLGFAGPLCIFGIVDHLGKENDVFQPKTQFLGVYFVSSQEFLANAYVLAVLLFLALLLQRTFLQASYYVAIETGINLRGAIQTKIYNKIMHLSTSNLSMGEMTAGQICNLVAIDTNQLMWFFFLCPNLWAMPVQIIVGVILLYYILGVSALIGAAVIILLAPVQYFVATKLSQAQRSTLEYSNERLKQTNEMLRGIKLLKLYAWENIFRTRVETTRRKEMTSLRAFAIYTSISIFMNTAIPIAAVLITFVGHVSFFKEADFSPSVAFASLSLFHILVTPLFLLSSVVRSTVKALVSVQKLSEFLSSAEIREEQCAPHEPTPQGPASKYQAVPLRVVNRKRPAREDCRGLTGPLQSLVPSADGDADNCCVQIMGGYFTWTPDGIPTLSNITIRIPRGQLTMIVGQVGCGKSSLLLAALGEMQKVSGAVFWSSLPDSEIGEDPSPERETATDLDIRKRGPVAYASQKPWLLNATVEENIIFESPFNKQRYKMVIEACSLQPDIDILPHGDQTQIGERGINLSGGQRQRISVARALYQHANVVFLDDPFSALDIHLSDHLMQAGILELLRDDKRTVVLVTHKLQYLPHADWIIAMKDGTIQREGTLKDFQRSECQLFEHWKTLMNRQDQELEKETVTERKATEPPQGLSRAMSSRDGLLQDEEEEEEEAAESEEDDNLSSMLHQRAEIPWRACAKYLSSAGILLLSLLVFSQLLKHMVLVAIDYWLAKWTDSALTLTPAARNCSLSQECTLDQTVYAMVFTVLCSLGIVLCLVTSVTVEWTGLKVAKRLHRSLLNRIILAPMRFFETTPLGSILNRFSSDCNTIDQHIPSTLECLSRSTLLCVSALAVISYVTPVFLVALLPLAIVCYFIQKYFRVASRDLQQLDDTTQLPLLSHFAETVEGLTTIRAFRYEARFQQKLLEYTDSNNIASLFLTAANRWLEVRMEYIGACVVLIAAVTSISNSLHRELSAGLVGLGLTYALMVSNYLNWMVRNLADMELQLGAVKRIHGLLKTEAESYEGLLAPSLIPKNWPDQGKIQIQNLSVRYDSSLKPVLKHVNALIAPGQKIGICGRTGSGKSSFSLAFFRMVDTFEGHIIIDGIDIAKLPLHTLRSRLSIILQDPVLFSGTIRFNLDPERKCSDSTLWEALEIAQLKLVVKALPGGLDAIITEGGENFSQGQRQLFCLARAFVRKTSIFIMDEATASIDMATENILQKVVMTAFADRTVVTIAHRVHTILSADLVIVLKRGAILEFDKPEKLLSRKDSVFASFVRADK
Chain of Sulfonylurea receptors; K-ATP channels (Homo sapiens) (Q14654 whole entry, looked up): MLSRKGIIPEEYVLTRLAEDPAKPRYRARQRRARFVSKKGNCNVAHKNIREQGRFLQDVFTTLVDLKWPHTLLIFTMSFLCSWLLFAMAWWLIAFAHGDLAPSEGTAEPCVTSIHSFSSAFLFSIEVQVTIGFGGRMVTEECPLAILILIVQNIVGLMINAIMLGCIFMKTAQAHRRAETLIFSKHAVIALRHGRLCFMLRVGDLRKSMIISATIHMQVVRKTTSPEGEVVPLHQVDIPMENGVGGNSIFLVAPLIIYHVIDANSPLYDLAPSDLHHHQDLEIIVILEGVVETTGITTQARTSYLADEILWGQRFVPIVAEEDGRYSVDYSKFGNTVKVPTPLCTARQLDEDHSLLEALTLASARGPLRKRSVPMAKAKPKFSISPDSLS
Chain of Sulfonylurea receptors; K-ATP channels (Homo sapiens) (Q15842 whole entry, looked up): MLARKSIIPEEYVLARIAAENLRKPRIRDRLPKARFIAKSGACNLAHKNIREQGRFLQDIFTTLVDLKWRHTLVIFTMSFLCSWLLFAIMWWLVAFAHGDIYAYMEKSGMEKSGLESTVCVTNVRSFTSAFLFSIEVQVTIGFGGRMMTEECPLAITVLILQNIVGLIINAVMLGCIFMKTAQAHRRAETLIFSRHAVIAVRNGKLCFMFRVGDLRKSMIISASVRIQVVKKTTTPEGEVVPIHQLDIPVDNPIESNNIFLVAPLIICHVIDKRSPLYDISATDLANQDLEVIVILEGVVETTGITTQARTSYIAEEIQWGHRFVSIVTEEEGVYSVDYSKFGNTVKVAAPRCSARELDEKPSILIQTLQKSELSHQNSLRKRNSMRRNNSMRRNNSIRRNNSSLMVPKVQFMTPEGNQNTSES

[5] = target: T2, Muscarinic acetylcholine receptor M1 (Homo sapiens) (UniProt P11229); experiment: Percent decrease of Muscarinic acetylcholine receptor M1 binding using pirenzepine; parameters: scale not given: the % may be the effect or the level left; method in brief: as §1
T2 sequence (whole entry): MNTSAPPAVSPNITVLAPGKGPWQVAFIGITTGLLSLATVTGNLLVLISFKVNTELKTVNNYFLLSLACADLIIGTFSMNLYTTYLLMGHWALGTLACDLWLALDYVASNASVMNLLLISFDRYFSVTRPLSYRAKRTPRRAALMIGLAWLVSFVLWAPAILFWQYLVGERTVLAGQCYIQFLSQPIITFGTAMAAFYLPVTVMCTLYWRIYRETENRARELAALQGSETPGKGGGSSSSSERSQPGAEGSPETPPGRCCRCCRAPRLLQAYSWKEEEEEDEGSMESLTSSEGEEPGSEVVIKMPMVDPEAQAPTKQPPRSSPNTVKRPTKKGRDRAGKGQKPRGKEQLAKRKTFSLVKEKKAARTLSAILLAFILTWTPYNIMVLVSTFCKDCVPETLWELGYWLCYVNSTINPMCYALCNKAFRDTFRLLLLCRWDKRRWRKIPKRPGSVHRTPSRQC

[6] = target: Glutamate [NMDA] receptor (Homo sapiens) (UniProt Q05586+Q12879+Q13224+O15399+O60391+Q14957+Q8TCU5); experiment: Percent decrease of N-methyl-D-aspartate glutamate receptor binding using MK-801; assay type: protein-complex assay; parameters: concentration or dose not given beside the values; method in brief: as §1
[7] = % Decrease of Phorbol Diester Receptor -bound radioactivity using PDBU as a radioligand.; parameters: scale not given: the % may be the effect or the level left; method in brief: as §1
[8] = % Decrease of adenosine carrier-receptor -bound radioactivity using NBTI as a radioligand.; parameters: concentration or dose not given beside the values; method in brief: as §1
[9] = target: Serotonin 2 (5-HT2) receptor (Rattus norvegicus, UniProt P30994+P08909+P14842); experiment: Binding affinity against 5-hydroxytryptamine 2 receptor in rat striatum using [3H]-RP62203; assay type: tissue-based
[10] = target: T1, Adenosine receptor A1 (Homo sapiens); experiment: Percent decrease in Adenosine A1 receptor binding using CPDPX; parameters: scale not given: the % may be the effect or the level left
D(1A) dopamine receptor = D(1A) dopamine receptor (Rattus norvegicus, UniProt P18901); experiment: Binding affinity against Dopamine receptor D1 of rat striatal receptor using [3H]SCH-23390
Chain of D(1A) dopamine receptor (P18901 whole entry): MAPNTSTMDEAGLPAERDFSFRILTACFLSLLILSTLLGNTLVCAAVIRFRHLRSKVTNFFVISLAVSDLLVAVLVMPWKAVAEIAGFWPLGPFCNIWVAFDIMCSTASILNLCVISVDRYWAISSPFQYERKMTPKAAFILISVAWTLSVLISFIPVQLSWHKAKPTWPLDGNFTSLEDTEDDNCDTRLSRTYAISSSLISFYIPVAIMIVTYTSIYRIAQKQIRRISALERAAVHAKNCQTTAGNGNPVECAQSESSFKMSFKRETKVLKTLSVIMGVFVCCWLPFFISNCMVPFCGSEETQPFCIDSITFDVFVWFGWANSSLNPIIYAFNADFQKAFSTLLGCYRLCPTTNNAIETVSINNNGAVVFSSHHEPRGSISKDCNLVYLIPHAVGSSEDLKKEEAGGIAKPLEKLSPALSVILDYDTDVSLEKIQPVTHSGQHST
Method in brief: (§2)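 Rat striatal receptor preparations were used, with [3H]SCH23390 for D1, [3H]spiperone for D2 and [3H]RP62203 for 5-HT2. Ki ([…]) was derived from competitive displacement of the radioligand, with n = 3–7.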

D(2) dopamine receptor = D(2) dopamine receptor (Rattus norvegicus, UniProt P61169); experiment: Binding affinity against Dopamine receptor D2 of rat striatal mambranes using [3H]spiperone; method in brief: as §2
Chain of D(2) dopamine receptor (P61169 whole entry): as the sequence (P61169 whole entry) above

[11] = target: Glutamate receptor ionotropic AMPA (Homo sapiens) (UniProt P48058+P42263+P42262+P42261); experiment: Percent decrease in Quisqualate receptor binding using AMPA; assay type: protein-complex assay; parameters: scale not given: the % may be the effect or the level left; method in brief: as §1
[12] = target: D(1A) dopamine receptor (Rattus norvegicus) (UniProt P18901); experiment: Percent decrease of Dopamine receptor D1 binding using SCH-23390; parameters: scale not given: the % may be the effect or the level left
Chain of D(1A) dopamine receptor (Rattus norvegicus) (P18901 whole entry, looked up): as the sequence (P18901 whole entry) above

In the case of `COc1cc2c(cc1OC)C1c3[nH]c4ccccc4c3CCN1CC2` (stereo unspecified), the Activity [1] is reported as 26%, the Activity [2] is reported as -11% and the Activity [3] is reported as 0%. For the same molecule, the Activity [4] was 11%, the Activity [5] was -11% and the Activity [6] was -14%. It also gave an Activity [7] of -9% and an Activity [8] of -17%.

In the case of `c1ccc2c(c1)CCN1CCc3c([nH]c4ccccc34)C21` (stereo unspecified), the Activity [1] is reported as 13%, the Activity [2] is reported as -19% and the Activity [3] is reported as -1%. It also gave an Activity [4] of 12%, an Activity [5] of -22% and an Activity [6] of -33%. The Activity [7] was -6% and the Activity [8] was -29%.

With `c1ccc2c3c([nH]c2c1)C1c2[nH]c4ccccc4c2CCN1CC3` the Activity [1] was 17%, the Activity [2] was -51% and the Activity [3] was 1%. The Activity [4] was 7%, the Activity [5] was -18% and the Activity [6] was -52%. The Activity [7] was -15% and the Activity [8] was 1%.

For `CN1CCc2ccccc2Cc2[nH]c3ccccc3c2CC1`, the Ki [9] was 20 nM, the Activity [10] was 5% and the Ki (D(1A) dopamine receptor) was 0.08 nM. It also gave a Ki (D(2) dopamine receptor) of 6 nM, an Activity [3] of 0% and an Activity [4] of 10%. It also gave an Activity [5] of -9%, an Activity [6] of -18% and an Activity [7] of 0%. The Activity [11] was -3%, the Activity [8] was -14% and the Activity [12] was -99%.
